Measurements: ChEMBL document CHEMBL4118106 (J Med Chem, 2018)
Activity calls are given as the source filed them. No cut-off for these calls is given here. Where a SMILES comes first, the peptide text is derived from it. Bridges are numbered along the chain shown (N, C = ends). [ ]: non-standard residue; d: D form. S5 = C=CCCC[C@](C)(N)C(=O)O; Nle = CCCC[C@H](N)C(=O)O

Assays:
[1] = Binding affinity to NHR peptide HR1P in pH 7.2 phosphate buffer at 250 uM after 30 mins by sedimentation velocity analysis
Method in brief: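 HR1P/peptide mixtures at 250 µM in 50 mM PBS were incubated at 25 °C for 30 min. After an initial scan at 3000 rpm for 10 min, sedimentation velocity was run at 60,000 rpm, 280 nm, 20 °C, for 7 h. Weight-averaged molecular weights were obtained by fitting.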

[2] = Cytotoxicity against human HuH7 cells after 48 hrs by CCK-8 assay; assay type: cell-based, Huh-7
Method in brief: (§1)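 Cells (1 × 10^5 per well) were preincubated at 37 °C for 12 h, then given graded peptide concentrations. After 48 h at 37 °C, CCK-8 was added and absorbance at 450 nm was read 2 h later.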

[3] = Binding affinity to NHR peptide HR1P in pH 7.2 phosphate buffer assessed as formation of alpha-helical complex at 50 uM after 30 mins by CD spectroscopic method
Method in brief: (§2)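 Peptides were at 50 µM final in 50 mM PBS, pH 7.2. Equimolar HR1P/peptide mixtures were incubated at 25 °C for 30 min before CD scanning. α-Helicity was taken from [θ]222, where -33,000 deg cm2/dmol = 100% helix.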

[4] = (§3) Inhibition of MERS-CoV spike protein mediated cell-cell fusion between viral protein expressing human 293T cells and human HuH7 target cells assessed as decrease in pseudovirus infection preincubated with virus for 1 hr followed by HuH7 cells addition measured after 48 hrs by luciferase reporter gene assay; set-up: species or system Middle East respiratory syndrome-related coronavirus
Method in brief: (§4)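 Graded peptide concentrations were preincubated with luciferase-reporter pseudovirus bearing MERS-CoV S for 1 h at room temperature. The mixture was added to Huh-7 or Calu-3 cells, with medium refreshed at 12 h. After a further 48 h at 37 °C, luciferase was read. Values are from three independent experiments, mean ± SD.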

[5] = Inhibition of EGFP-fused MERS-CoV spike protein mediated cell-cell fusion between viral protein expressing human 293T cells and human HuH7 target cells after 4 hrs by inverted fluorescence microscopic analysis; set-up: species or system Middle East respiratory syndrome-related coronavirus
Method in brief: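 Huh-7 target cells expressing DPP4 were seeded at 5 × 10^4/well and kept at 37 °C for 5 h. Inhibitors were added, then 293T effector cells co-expressing S protein and EGFP (1 × 10^4/well); 293T/EGFP-only cells served as negative control. After 4 h coculture at 37 °C, fused and unfused cells were counted by fluorescence microscopy.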

[6] = Binding affinity to NHR peptide HR1P in pH 7.2 phosphate buffer assessed as thermal unfolding transition at 50 uM after 30 mins by CD spectroscopic method
Method in brief: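 Equimolar HR1P/peptide mixtures, 50 µM final in 50 mM PBS pH 7.2, were preincubated at 25 °C for 30 min. Thermal denaturation was followed by CD at 222 nm over a 10–90 °C gradient at 2 °C/min.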

[7] = Binding affinity to NHR peptide HR1P in pH 7.2 phosphate buffer at 200 uM after 30 mins by N-PAGE analysis
Method in brief: (§5)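 Stapled peptide and HR1P, each 200 µM (in 50 mM PBS or ddH2O), were incubated together at 25 °C for 30 min. Samples in Tris-glycine native sample buffer were run on an 18% Tris-glycine gel (pH 8.3 buffer) at 120 V for 3 h at room temperature and stained with Coomassie blue R250.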

[8] = as §3, with “human Calu3” for “human HuH7”; set-up: species or system Middle East respiratory syndrome-related coronavirus; method in brief: as §4
Calu-3 = assay: Cytotoxicity against human Calu3 cells at 100 uM after 48 hrs by CCK-8 assay; assay type: cell-based; settings: calu-3, 48 h; method in brief: as §1
[9] = Binding affinity to NHR peptide HR1P in pH 7.2 phosphate buffer at 50 uM after 30 mins by CD spectroscopic method; method in brief: as §2
[10] = Binding affinity to NHR peptide HR1P in pH 7.2 phosphate buffer assessed as formation of alpha-helical complex at 200 uM after 30 mins by N-PAGE analysis; method in brief: as §5
[11] = Middle East respiratory syndrome-related coronavirus

| SMILES | CC50 at 48 h [2] [nM] | Activity [3] | EC50 [4, 11] [nM] | EC50 [5] [nM] | Tm [6] [°C] | Activity (Calu-3) | Activity [9] | further results |
| --- | --- | --- | --- | --- | --- | --- | --- | --- |
| CSCC[C@H](NC(=O)[C@H](CCC(=O)O)NC(=O)[C@H](Cc1ccc(O)cc1)NC(=O)[C@@H](NC(=O)[C@H](CC(C)C)NC(=O)[C@H](CC(=O)O)NC(=O)[C@H](CC(C)C)NC(C)=O)[C@@H](C)O)C(=O)N[C@@H](CC(C)C)C(=O)N[C@@H](CO)C(=O)N[C@@H](CC(C)C)C(=O)N[C@@H](CCC(N)=O)C(=O)N[C@@]1(C)CCC/C=C\CCC[C@@](C)(C(=O)N[C@@H](CC(C)C)C(=O)N[C@@H](CC(N)=O)C(=O)N[C@@H](CCC(=O)O)C(=O)N[C@@H](CO)C(=O)N[C@@H](Cc2ccc(O)cc2)C(N)=O)NC(=O)[C@H](CCCCN)NC(=O)[C@H](C(C)C)NC(=O)[C@H](C(C)C)NC1=O (Ac-LDLTYEMLSLQ[S5]VVK[S5]LNESY-NH2; staple (Z) 12-16) | > 100000 | 35.5% | 3030 | 260 | 71.1 | Non-Toxic |  | Activity [1]: Active; Activity [7]: Active; EC50 [8, 11]: 2210 nM |
| CCCC[C@H](NC(=O)[C@H](CCC(=O)O)NC(=O)[C@H](Cc1ccc(O)cc1)NC(=O)[C@@H](NC(=O)[C@H](CC(C)C)NC(=O)[C@H](CC(=O)O)NC(=O)[C@H](CC(C)C)NC(C)=O)[C@@H](C)O)C(=O)N[C@@H](CC(C)C)C(=O)N[C@@H](CO)C(=O)N[C@@H](CC(C)C)C(=O)N[C@@H](CCC(N)=O)C(=O)N[C@@]1(C)CCC/C=C\CCC[C@@](C)(C(=O)N[C@@H](CC(C)C)C(=O)N[C@@H](CC(N)=O)C(=O)N[C@@H](CCC(=O)O)C(=O)N[C@@H](CO)C(=O)N[C@@H](Cc2ccc(O)cc2)C(N)=O)NC(=O)[C@H](CCCCN)NC(=O)[C@H](C(C)C)NC(=O)[C@H](C(C)C)NC1=O (Ac-LDLTYE[Nle]LSLQ[S5]VVK[S5]LNESY-NH2; staple (Z) 12-16) | > 100000 |  |  | 630 |  | Non-Toxic |  | EC50 [4]: 2800 nM; EC50 [8]: 2570 nM |
| CSCC[C@H](NC(=O)[C@H](CCC(=O)O)NC(=O)[C@]1(C)CCC/C=C\CCC[C@](C)(NC(C)=O)C(=O)N[C@@H](CC(=O)O)C(=O)N[C@@H](CC(C)C)C(=O)N[C@@H]([C@@H](C)O)C(=O)N1)C(=O)N[C@@H](CC(C)C)C(=O)N[C@@H](CO)C(=O)N[C@@H](CC(C)C)C(=O)N[C@@H](CCC(N)=O)C(=O)N[C@@H](CCC(N)=O)C(=O)N[C@H](C(=O)N[C@H](C(=O)N[C@@H](CCCCN)C(=O)N[C@@H](C)C(=O)N[C@@H](CC(C)C)C(=O)N[C@@H](CC(N)=O)C(=O)N[C@@H](CCC(=O)O)C(=O)N[C@@H](CO)C(=O)N[C@@H](Cc1ccc(O)cc1)C(N)=O)C(C)C)C(C)C |  |  |  | > 50000 |  |  | inactive |  |
| CSCC[C@H](NC(=O)[C@H](CCC(=O)O)NC(=O)[C@H](Cc1ccc(O)cc1)NC(=O)[C@@H](NC(=O)[C@H](CC(C)C)NC(=O)[C@H](CC(=O)O)NC(=O)[C@H](CC(C)C)NC(C)=O)[C@@H](C)O)C(=O)N[C@@H](CC(C)C)C(=O)N[C@@]1(C)CCC/C=C/CCC[C@@](C)(C(=O)N[C@H](C(=O)N[C@@H](CCCCN)C(=O)N[C@@H](C)C(=O)N[C@@H](CC(C)C)C(=O)N[C@@H](CC(N)=O)C(=O)N[C@@H](CCC(=O)O)C(=O)N[C@@H](CO)C(=O)N[C@@H](Cc2ccc(O)cc2)C(N)=O)C(C)C)NC(=O)[C@H](CCC(N)=O)NC(=O)[C@H](CCC(N)=O)NC(=O)[C@H](CC(C)C)NC1=O (Ac-LDLTYEML[S5]LQQ[S5]VKALNESY-NH2; staple (E) 9-13) |  |  |  | > 50000 |  |  | inactive |  |
| CC[C@H](C)[C@H](NC(=O)[C@H](Cc1ccc(O)cc1)NC(=O)[C@H](CO)NC(=O)[C@H](CCC(=O)O)NC(=O)[C@H](CCC(=O)O)NC(=O)[C@H](CC(C)C)NC(=O)[C@H](CCCCN)NC(=O)[C@H](CCCCN)NC(=O)[C@@H](NC(=O)[C@@H](NC(=O)[C@H](CCC(=O)O)NC(=O)[C@H](CCC(=O)O)NC(=O)[C@H](CC(C)C)NC(=O)[C@H](CCCCN)NC(=O)[C@H](CCCCN)NC(=O)[C@H](CCSC)NC(=O)[C@H](CCC(=O)O)NC(=O)[C@H](Cc1ccc(O)cc1)NC(=O)[C@H](CCC(=O)O)NC(=O)[C@H](CC(C)C)NC(=O)[C@H](CC(=O)O)NC(=O)[C@H](CC(C)C)NC(=O)[C@H](CC(C)C)NC(=O)[C@@H](NC(=O)[C@@H](NC(=O)[C@H](CC(N)=O)NC(=O)[C@@H](NC(=O)[C@H](CCC(N)=O)NC(=O)[C@@H](NC(=O)[C@H](CC(C)C)NC(=O)[C@H](CO)NC(C)=O)[C@@H](C)O)[C@@H](C)CC)[C@@H](C)O)[C@@H](C)O)C(C)C)C(C)C)C(=O)N[C@@H](CC(=O)O)C(=O)N[C@@H](CC(C)C)C(=O)N[C@@H](CCCCN)C(=O)N[C@@H](CCC(=O)O)C(=O)N[C@@H](CC(C)C)C(N)=O | > 100000 |  | 1070 | 750 |  |  |  |  |
| CSCC[C@H](NC(=O)[C@H](CCC(=O)O)NC(=O)[C@H](Cc1ccc(O)cc1)NC(=O)[C@@H](NC(=O)[C@H](CC(C)C)NC(=O)[C@H](CC(=O)O)NC(=O)[C@H](CC(C)C)NC(C)=O)[C@@H](C)O)C(=O)N[C@@H](CC(C)C)C(=O)N[C@@H](CO)C(=O)N[C@@H](CC(C)C)C(=O)N[C@@H](CCC(N)=O)C(=O)N[C@@H](CCC(N)=O)C(=O)N[C@H](C(=O)N[C@H](C(=O)N[C@@H](CCCCN)C(=O)N[C@@]1(C)CCC/C=C\CCC[C@@](C)(C(=O)N[C@@H](Cc2ccc(O)cc2)C(N)=O)NC(=O)[C@H](CCC(=O)O)NC(=O)[C@H](CC(N)=O)NC(=O)[C@H](CC(C)C)NC1=O)C(C)C)C(C)C | > 100000 | 45.6% | 970 | 330 | 76.4 | Non-Toxic |  | Activity [1]: Active; Activity [7]: Active; EC50 [8, 11]: 1580 nM |
| CSCC[C@@H]1NC(=O)[C@H](CCC(=O)O)NC(=O)[C@H](Cc2ccc(O)cc2)NC(=O)[C@@](C)(NC(=O)[C@H](CC(C)C)NC(=O)[C@H](CC(=O)O)NC(=O)[C@H](CC(C)C)NC(C)=O)CCC/C=C\CCC[C@@](C)(C(=O)N[C@@H](CO)C(=O)N[C@@H](CC(C)C)C(=O)N[C@@H](CCC(N)=O)C(=O)N[C@@H](CCC(N)=O)C(=O)N[C@H](C(=O)N[C@H](C(=O)N[C@@H](CCCCN)C(=O)N[C@@H](C)C(=O)N[C@@H](CC(C)C)C(=O)N[C@@H](CC(N)=O)C(=O)N[C@@H](CCC(=O)O)C(=O)N[C@@H](CO)C(=O)N[C@@H](Cc2ccc(O)cc2)C(N)=O)C(C)C)C(C)C)NC1=O |  |  |  | > 50000 |  |  | inactive |  |
| CSCC[C@H](NC(=O)[C@H](CCC(=O)O)NC(=O)[C@H](Cc1ccc(O)cc1)NC(=O)[C@@H](NC(=O)[C@H](CC(C)C)NC(=O)[C@H](CC(=O)O)NC(=O)[C@H](CC(C)C)NC(C)=O)[C@@H](C)O)C(=O)N[C@@H](CC(C)C)C(=O)N[C@@H](CO)C(=O)N[C@@H](CC(C)C)C(=O)N[C@@H](CCC(N)=O)C(=O)N[C@@H](CCC(N)=O)C(=O)N[C@H](C(=O)N[C@H](C(=O)N[C@@]1(C)CCC/C=C/CCC[C@@](C)(C(=O)N[C@@H](CO)C(=O)N[C@@H](Cc2ccc(O)cc2)C(N)=O)NC(=O)[C@H](CC(N)=O)NC(=O)[C@H](CC(C)C)NC(=O)[C@H](C)NC1=O)C(C)C)C(C)C |  |  |  | 14100 | 56.6 to 66.6 |  |  |  |
| CSCC[C@H](NC(=O)[C@H](CCC(=O)O)NC(=O)[C@H](Cc1ccc(O)cc1)NC(=O)[C@@H](NC(=O)[C@H](CC(C)C)NC(=O)[C@H](CC(=O)O)NC(=O)[C@H](CC(C)C)NC(C)=O)[C@@H](C)O)C(=O)N[C@@H](CC(C)C)C(=O)N[C@@H](CO)C(=O)N[C@@H](CC(C)C)C(=O)N[C@@]1(C)CCC/C=C/CCC[C@@](C)(C(=O)N[C@@H](C)C(=O)N[C@@H](CC(C)C)C(=O)N[C@@H](CC(N)=O)C(=O)N[C@@H](CCC(=O)O)C(=O)N[C@@H](CO)C(=O)N[C@@H](Cc2ccc(O)cc2)C(N)=O)NC(=O)[C@H](C(C)C)NC(=O)[C@H](C(C)C)NC(=O)[C@H](CCC(N)=O)NC1=O (Ac-LDLTYEMLSL[S5]QVV[S5]ALNESY-NH2; staple (E) 11-15) |  | inactive |  | > 50000 |  |  |  | Activity [10]: inactive |
